Calls of active or inactive are those of the source. No cut-off for these calls is given here.
How the values were obtained:
[1] = biological target: T1, Adrenergic receptor alpha-1 (Rattus norvegicus, UniProt P15823+P23944+P43140); test: Inhibition of [3H]WB-4101 binding to alpha-1-adrenergic receptor from rat cerebral cortex membranes; assay type: cell membranes, Membrane
T1 sequence (P15823 whole entry): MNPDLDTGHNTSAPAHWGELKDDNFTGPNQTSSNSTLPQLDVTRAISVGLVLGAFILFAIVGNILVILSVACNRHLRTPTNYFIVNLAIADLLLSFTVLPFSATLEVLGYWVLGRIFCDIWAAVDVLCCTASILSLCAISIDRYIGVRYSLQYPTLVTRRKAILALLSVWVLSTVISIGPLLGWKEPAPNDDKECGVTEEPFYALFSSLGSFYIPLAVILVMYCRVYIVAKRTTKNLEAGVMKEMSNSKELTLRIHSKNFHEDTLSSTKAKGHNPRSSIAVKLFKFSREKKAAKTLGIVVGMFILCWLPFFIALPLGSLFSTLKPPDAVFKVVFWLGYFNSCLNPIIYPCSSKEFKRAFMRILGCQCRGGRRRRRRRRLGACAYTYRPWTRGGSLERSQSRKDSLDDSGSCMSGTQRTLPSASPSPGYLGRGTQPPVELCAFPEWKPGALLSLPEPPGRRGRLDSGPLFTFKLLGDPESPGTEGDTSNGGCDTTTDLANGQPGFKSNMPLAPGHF
T1 sequence (P23944 whole entry): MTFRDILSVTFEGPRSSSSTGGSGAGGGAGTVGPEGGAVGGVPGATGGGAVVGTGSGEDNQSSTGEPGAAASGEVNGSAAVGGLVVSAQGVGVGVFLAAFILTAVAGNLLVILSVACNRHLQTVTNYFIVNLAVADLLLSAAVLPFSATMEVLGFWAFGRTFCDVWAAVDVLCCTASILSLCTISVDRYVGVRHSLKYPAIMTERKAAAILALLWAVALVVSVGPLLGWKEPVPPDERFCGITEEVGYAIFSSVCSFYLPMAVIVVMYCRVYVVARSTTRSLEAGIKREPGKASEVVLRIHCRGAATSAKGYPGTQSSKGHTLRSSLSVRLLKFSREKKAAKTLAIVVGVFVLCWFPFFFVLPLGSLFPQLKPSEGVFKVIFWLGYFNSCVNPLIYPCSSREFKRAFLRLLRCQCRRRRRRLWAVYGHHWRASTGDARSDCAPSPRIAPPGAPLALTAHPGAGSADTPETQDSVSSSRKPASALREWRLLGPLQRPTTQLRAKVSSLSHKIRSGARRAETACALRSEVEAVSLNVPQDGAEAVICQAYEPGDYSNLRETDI
T1 sequence (P43140 whole entry): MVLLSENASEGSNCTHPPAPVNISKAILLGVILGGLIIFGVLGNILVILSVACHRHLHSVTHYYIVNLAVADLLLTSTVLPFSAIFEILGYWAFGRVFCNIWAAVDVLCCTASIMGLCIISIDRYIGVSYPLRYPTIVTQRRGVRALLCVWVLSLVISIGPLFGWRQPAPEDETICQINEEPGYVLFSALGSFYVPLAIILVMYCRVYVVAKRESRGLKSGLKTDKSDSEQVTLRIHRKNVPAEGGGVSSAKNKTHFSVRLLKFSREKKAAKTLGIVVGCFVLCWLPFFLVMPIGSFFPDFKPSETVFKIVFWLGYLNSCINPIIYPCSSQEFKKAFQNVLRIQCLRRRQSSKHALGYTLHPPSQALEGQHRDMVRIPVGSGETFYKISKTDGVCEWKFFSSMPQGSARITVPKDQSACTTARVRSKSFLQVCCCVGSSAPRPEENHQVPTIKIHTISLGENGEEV

Rattus norvegicus [2] = species: Rattus norvegicus; test: Inhibition of conditioned avoidance response (CAR) in fasted male Sprague-Dawley rats.; assay type: functional
Summary of the method: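 Rats trained to climb or hurdle a barrier in a shuttle box within 30 s. Training was 11 trials at 3-min intervals on day 1, then one foot-shock reinforcement and two trials daily for 9 days. On day 10, groups of 5-10 rats were given drug or vehicle by oral gavage and tested.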

Rattus norvegicus [3] = species: Rattus norvegicus; test: Inhibition of apomorphine induced stereotypy in nonfasted male Sprague-Dawley rats; assay type: functional
Summary of the method: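 Groups of 10 nonfasted male Sprague–Dawley rats got test drug by oral gavage. At the previously determined time of peak effect they were challenged with apomorphine 0.5 mg/kg sc and watched for 30 min in individual cages for sniffing, licking, rearing and biting. Inhibition meant all of these were blocked for the full 30 min. ED50 was taken by Berkson's method.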

Rattus norvegicus [4] = species: Rattus norvegicus; test: Induction of catalepsy in nonfasted, male Sprague-Dawley rats (dose that produced catalepsy in 50% of the animals); value may range from 69.6 to 172.9; assay type: functional
Rattus norvegicus [5] = species: Rattus norvegicus; test: Induction of catalepsy in nonfasted, male Sprague-Dawley rats (dose that produced catalepsy in 50% of the animals); value may range from 77.0 to 151.3; assay type: functional
Rattus norvegicus [6] = species: Rattus norvegicus; test: Induction of catalepsy in nonfasted, male Sprague-Dawley rats (dose that produced catalepsy in 50% of the animals); value may range from 27.5 to 74.3; assay type: functional
Rattus norvegicus [7] = species: Rattus norvegicus; test: Induction of catalepsy in nonfasted, male Sprague-Dawley rats (dose that produced catalepsy in 50% of the animals); value may range from 58.7 to 141.5; assay type: functional
Rattus norvegicus [8] = species: Rattus norvegicus; test: Inhibition of apomorphine induced stereotypy in nonfasted male Sprague-Dawley rats; inactive; assay type: functional, organism-based

Row | IC50 [1] [µM] | Structure (SMILES) | ED50 (Rattus norvegicus [2]) [mg/kg] | other results
1 | 0.48 | COc1ccccc1N1CCN(CCN2C(=O)CCC(C)(C)C2=O)CC1 | 55.3 | 
2 | > 1 | COc1ccccc1N1CCN(CCN2C(=O)CC3(CCCCCCC3)C2=O)CC1 | 69.9 | 
3 | > 1 | Cc1ccnc(N2CCN(CCCCN3C(=O)CC4(CCCC4)CC3=O)CC2)n1 | 52.4 | 
4 | 0.36 | N#Cc1cccnc1N1CCN(CCCCN2C(=O)CC3(CCCC3)CC2=O)CC1 | 45 | ED50 (Rattus norvegicus [3]): 36.6 mg/kg
5 | 0.82 | O=C1CCC2(CCCC2)CC(=O)N1CCCCN1CCN(c2ncccn2)CC1 | > 50 | 
6 | > 1 | O=C1CC2(CCCCCC2)C(=O)N1CCCCN1CCN(c2ncccn2)CC1 | 51.5 | 
7 | 0.15 | O=C1CC2(CCCC2)CC(=O)N1CCCN1CCN(c2cccc(Cl)c2)CC1 | 28.2 | 
8 | 0.065 | COc1cccnc1N1CCN(CCCCN2C(=O)CC3(CCCC3)CC2=O)CC1 | 55.2 | 
9 | 0.11 | O=C1CC2(CCCC2)CC(=O)N1CCCCN1CCN(c2ccccc2[N+](=O)[O-])CC1 | 48.8 | 
10 | 0.24 | COc1ccccc1N1CCN(CCN2C(=O)CC3(CCCCC3)C2=O)CC1 | 50 | 
11 | 0.019 | COc1ccccc1N1CCN(CCCN2C(=O)CC3(CCCC3)CC2=O)CC1 | 24.1 | 
12 | 0.275 | O=C1CC2(CCCC2)CC(=O)N1CCCCN1CCN(c2ccccn2)CC1 | 34 | 
13 | 0.895 | COc1ccccc1N1CCN(CCN2C(=O)CC(C)(C)CC2=O)CC1 | 91.2 | 
14 | 0.044 | Cc1ccccc1N1CCN(CCCCN2C(=O)CC3(CCCC3)CC2=O)CC1 | ~100 | 
15 | 0.68 | CC12CC1(C)C(=O)N(CCCCN1CCN(c3ncccn3)CC1)C2=O (centres undefined) | 91.6 | 
16 | > 1 | O=C1CC2(CCCCC2)C(=O)N1CCCCN1CCN(c2ncccn2)CC1 | 58.4 | 
17 | 0.023 | O=C1CC2(CCCC2)CC(=O)N1CCCCN1CCN(c2cccc(Cl)c2)CC1 | 27.6 | 
18 | 0.013 | COc1ccccc1N1CCN(CCCCN2C(=O)CC3(CCCC3)CC2=O)CC1 | 20.5 | 

Further lines, the molecule ahead of its results:

Row | Structure (SMILES) | IC50 [1] [µM] | ED50 (Rattus norvegicus [2]) [mg/kg] | other results
19 | O=C1CC2(CCCC2)CC(=O)N1CCCCN1CCN(c2ccccc2Cl)CC1 |  | 77.8 | ED50 (Rattus norvegicus [4]): 109 mg/kg
20 | O=C(CCCN1CCC(O)(c2ccc(Cl)cc2)CC1)c1ccc(F)cc1 [HALOPERIDOL] |  | 2.8 | 
21 | N#Cc1cccnc1N1CCN(CCCN2C(=O)CC3(CCCC3)CC2=O)CC1 |  | > 100 | 
22 | COc1ccccc1N1CCN(CCN2C(=O)C(C)CC(C)C2=O)CC1 (centres undefined) |  | > 100 | 
23 | O=C1CC2(CCCC2)CC(=O)N1CCN1CCN(c2cccc(Cl)c2)CC1 |  | > 100 | 
24 | O=C1CC2(CCCC2)CC(=O)N1CCCCN1CCN(c2ccccc2)CC1 |  | 30.7 | ED50 (Rattus norvegicus [5]): 108 mg/kg
25 | COc1ccccc1N1CCN(CCN2C(=O)CC3(CCCC3)CC2=O)CC1 [BMY-7378] |  | 52.1 | 
26 | CN1CCN(C2=Nc3cc(Cl)ccc3Nc3ccccc32)CC1 [CLOZAPINE] |  | 24.1 | 
27 | N#Cc1cccnc1N1CCN(CCN2C(=O)CC3(CCCC3)CC2=O)CC1 |  | > 100 | 
28 | O=C1CC2(CCCC2)CC(=O)N1CCCCN1CCN(c2ncccn2)CC1 [BUSPIRONE] |  |  | ED50 (Rattus norvegicus [3]): 28 mg/kg
29 | CSc1ccc2c(c1)N(CCC1CCCCN1C)c1ccccc1S2 (centres undefined) [THIORIDAZINE] |  | 126 | ED50 (Rattus norvegicus [6]): 45.2 mg/kg
30 | O=C1CC2(CCCC2)CC(=O)N1CCCCN1CCN(c2ccccc2F)CC1 |  | 37.1 | ED50 (Rattus norvegicus [7]): 91.1 mg/kg
31 | O=C1CC2(CCCC2)CC(=O)N1CCCN1CCN(c2ncccn2)CC1 |  | > 100 | 
32 | O=C1CC2(CCCC2)CC(=O)N1CCCCCN1CCN(c2ncccn2)CC1 |  | > 100 | 
33 | O=C1C2C3C=CC(CC3)C2C(=O)N1CCCCN1CCN(c2ncccn2)CC1 (centres undefined) |  | > 100 | 
34 | CC1(C)CC(=O)N(CCCCN2CCN(c3ncccn3)CC2)C(=O)C1 [GEPIRONE] |  | 52.5 | NA (Rattus norvegicus [8]): inactive
35 | O=C1CC2(CCCC2)CC(=O)N1CCN1CCN(c2ccccc2)CC1 |  | > 100 | 
